pIC50: −log10 of the molar value. Calls of active or inactive are those of the source. The rule behind the calls is not given here.
Columns and labels:
[1] = Inhibition of Plasmodium falciparum falcipain-2 peptidolytic activity using Z-Phe-Arg-AMC as substrate measured over 30 mins by spectrofluorimetric analysis
In short: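 Recombinant falcipain-2 at 20 nM in 100 mM sodium acetate, 10 mM DTT, 10% glycerol, pH 5.5, with 50 µM Z-Phe-Arg-AMC and varying inhibitor concentrations. AMC release followed continuously (ex 355/em 460 nm) over 30 min at 23 ± 2 °C. IC50 from percent activity versus inhibitor concentration fitted to four-parameter logistic; at least three independent experiments.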

[2] = tested on: Plasmodium falciparum; experiment: Binding affinity to Plasmodium falciparum falcipain-2 at 1:1 compound to protein molar ratio by isothermal titration assay
In short: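 Recombinant mature falcipain-2 domain (241 aa, E. coli-expressed, Ni-column purified, refolded), 5 µM in 100 mM sodium acetate pH 5.5, 5% glycerol, 10 mM DTT; suramin added stepwise from stock in same buffer. Intrinsic tryptophan fluorescence read at ex 295/em 340 nm; maximum dilution 10%, with fluorescence and protein concentration corrected. Stoichiometry taken from inflection of first-derivative titration curve.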

[3] = tested on: Plasmodium falciparum; experiment: Inhibition of Plasmodium falciparum falcipain-2 hemoglobinase activity at 200 nM after 90 mins by Coomassie Blue R-250 staining-based densitometric analysis
In short: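 Human hemoglobin 0.1 mg/ml digested by 20 nM recombinant falcipain-2 in 100 mM sodium acetate, 10 mM DTT, 10% glycerol, pH 5.5, with or without compound, 37 °C for 90 min. Quenched with denaturing SDS sample buffer, products run on 15% SDS-PAGE, Coomassie-stained, and remaining hemoglobin quantified by densitometry.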

Molecule `O=C(Nc1cccc(C(=O)Nc2ccc(S(=O)(=O)O)cc2S(=O)(=O)O)c1)Nc1cccc(C(=O)Nc2ccc(S(=O)(=O)O)cc2S(=O)(=O)O)c1` has a pIC50 [1] of 7.01.

With `O=C(Nc1cccc(C(=O)Nc2ccc(S(=O)(=O)O)c3cc(S(=O)(=O)O)cc(S(=O)(=O)O)c23)c1)Nc1cccc(C(=O)Nc2ccc(S(=O)(=O)O)c3cc(S(=O)(=O)O)cc(S(=O)(=O)O)c23)c1` the pIC50 [1] was 6.78.

`CC(C)c1ccc(C(=O)Nc2ccc(S(=O)(=O)O)c3cc(S(=O)(=O)O)cc(S(=O)(=O)O)c23)cc1NC(=O)c1cccc(NC(=O)Nc2cccc(C(=O)Nc3cc(C(=O)Nc4ccc(S(=O)(=O)O)c5cc(S(=O)(=O)O)cc(S(=O)(=O)O)c45)ccc3C(C)C)c2)c1` showed a pIC50 [1] of 6.95.

`COc1ccc(C(=O)Nc2ccc(S(=O)(=O)O)c3cc(S(=O)(=O)O)cc(S(=O)(=O)O)c23)cc1NC(=O)c1cccc(NC(=O)Nc2cccc(C(=O)Nc3cc(C(=O)Nc4ccc(S(=O)(=O)O)c5cc(S(=O)(=O)O)cc(S(=O)(=O)O)c45)ccc3OC)c2)c1` showed a pIC50 [1] of 7.17.

For `O=C(Nc1cccc(C(=O)Nc2cc(C(=O)Nc3ccc(S(=O)(=O)O)c4cc(S(=O)(=O)O)cc(S(=O)(=O)O)c34)ccc2F)c1)Nc1cccc(C(=O)Nc2cc(C(=O)Nc3ccc(S(=O)(=O)O)c4cc(S(=O)(=O)O)cc(S(=O)(=O)O)c34)ccc2F)c1`, the pIC50 [1] was 7.38.

`O=C(Nc1cccc(C(=O)Nc2cccc(C(=O)Nc3ccc(S(=O)(=O)O)c4cc(S(=O)(=O)O)cc(S(=O)(=O)O)c34)c2)c1)Nc1cccc(C(=O)Nc2cccc(C(=O)Nc3ccc(S(=O)(=O)O)c4cc(S(=O)(=O)O)cc(S(=O)(=O)O)c34)c2)c1` showed a pIC50 [1] of 7.44.

In the case of `O=C(Nc1cccc(C(=O)Nc2cc(C(=O)Nc3ccc(S(=O)(=O)O)c4cc(S(=O)(=O)O)cc(S(=O)(=O)O)c34)ccc2Cl)c1)Nc1cccc(C(=O)Nc2cc(C(=O)Nc3ccc(S(=O)(=O)O)c4cc(S(=O)(=O)O)cc(S(=O)(=O)O)c34)ccc2Cl)c1`, the pIC50 [1] was 7.11.

In the case of `CCc1ccc(C(=O)Nc2ccc(S(=O)(=O)O)c3cc(S(=O)(=O)O)cc(S(=O)(=O)O)c23)cc1NC(=O)c1cccc(NC(=O)Nc2cccc(C(=O)Nc3cc(C(=O)Nc4ccc(S(=O)(=O)O)c5cc(S(=O)(=O)O)cc(S(=O)(=O)O)c45)ccc3CC)c2)c1`, the pIC50 [1] was 7.10.

Molecule `O=C(Nc1cccc(C(=O)Nc2cc(C(=O)Nc3ccc(S(=O)(=O)O)c4cc(S(=O)(=O)O)cc(S(=O)(=O)O)c34)ccc2-c2ccccc2)c1)Nc1cccc(C(=O)Nc2cc(C(=O)Nc3ccc(S(=O)(=O)O)c4cc(S(=O)(=O)O)cc(S(=O)(=O)O)c34)ccc2-c2ccccc2)c1` has a pIC50 [1] of 7.21.

Work on `COCc1ccc(C(=O)Nc2ccc(S(=O)(=O)O)c3cc(S(=O)(=O)O)cc(S(=O)(=O)O)c23)cc1NC(=O)c1cccc(NC(=O)Nc2cccc(C(=O)Nc3cc(C(=O)Nc4ccc(S(=O)(=O)O)c5cc(S(=O)(=O)O)cc(S(=O)(=O)O)c45)ccc3COC)c2)c1` yielded a pIC50 [1] of 7.22.

In the case of `CC1=CCC(C(=O)/N=C2\CC=C(S(=O)(=O)O)c3cc(S(=O)(=O)O)cc(S(=O)(=O)O)c32)=C/C1=N/C(=O)C1=CC=C/C(=N\C(=O)/N=C2\C=CC=C(C(=O)/N=C3/CC(C(=O)/N=C4\CC=C(S(=O)(=O)O)c5cc(S(=O)(=O)O)cc(S(=O)(=O)O)c54)=CC=C3C)C2)C1`, the Activity [2] was “Active”, the pIC50 [1] was 7.02 and the inhibition [3] was “Active”.

Reference: ChEMBL document CHEMBL2396513, “Falcipain-2 inhibition by suramin and suramin analogues” (Bioorg Med Chem, 2013)
